Laboratory results taken from ChEMBL document CHEMBL4813962, “Design, synthesis and biological evaluation of sulfamoylphenyl-quinazoline derivatives as potential EGFR/CAIX dual inhibitors” (Eur J Med Chem, 2021).

Key:
NCI-H1975 [1] = assay: Induction of apoptosis in human NCI-H1975 cells assessed as viable cells at 2 uM incubated for 24 hrs by annexin V-FITC and propidium iodide based flow cytometry analysis (reference value: 93.2 %); assay type: functional; conditions: read-out: Activity
Carbonic anhydrase 9 [2] = target: T1, Carbonic anhydrase 9 (Homo sapiens, UniProt Q16790); assay: Downregulation of carbonic anhydrase 9 in human NCI-H1975 cells assessed as reduction in HIF-1alpha incubated for 24 hrs in hypoxic condition by Western blot analysis; assay type: cell-based
Summary of the method: (§1)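 Lysates cleared at 20 000 g, protein quantified by BCA, equal amounts run on 12% SDS-PAGE and blotted to PVDF. Probed overnight at 4 °C for CAIX and HIF-1α, chemiluminescent detection.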

[3] = target: Epidermal growth factor receptor (Homo sapiens, UniProt P00533, T790M)
NCI-H1975 [4] = assay: Induction of apoptosis in human NCI-H1975 cells assessed as late apoptotic cells at 5 uM incubated for 24 hrs by annexin V-FITC and propidium iodide based flow cytometry analysis (reference value: 4.98 %); assay type: functional
NCI-H1975 [5] = assay: Induction of apoptosis in human NCI-H1975 cells assessed as late apoptotic cells at 2 uM incubated for 24 hrs by annexin V-FITC and propidium iodide based flow cytometry analysis (reference value: 4.98 %); assay type: functional
NCI-H1975 [6] = assay: Induction of cell cycle arrest in human NCI-H1975 cells assessed as S phase at 2 uM incubated for 24 hrs by propidium iodide based flow cytometry analysis (reference value: 24.50 %); assay type: functional
NCI-H1975 [7] = assay: Downregulation of carbonic anhydrase 9 in human NCI-H1975 cells incubated for 24 hrs in hypoxic condition by Western blot analysis; assay type: functional, cell-based; summary of the method: as §1
NCI-H1975 [8] = assay: Induction of apoptosis in human NCI-H1975 cells assessed as necrotic cells at 5 uM incubated for 24 hrs by annexin V-FITC and propidium iodide based flow cytometry analysis (reference value: 0.455 %); assay type: functional
NCI-H1975 [9] = assay: Induction of apoptosis in human NCI-H1975 cells incubated for 24 hrs by annexin V-FITC and propidium iodide based flow cytometry analysis; assay type: functional, cell-based; conditions: dose 2-5 µM
NCI-H1975 [10] = assay: Cytotoxicity against human NCI-H1975 cells assessed as reduction in cell viability incubated for 72 hrs under hypoxic condition by MTT assay; assay type: functional, cell-based; conditions: NCI-H1975, 72 h
Summary of the method: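 H1975 cells grown in medium with 10% FBS and penicillin/streptomycin under hypoxia (1% O2, 94% N2, 5% CO2) at 37 °C. Compounds dissolved in DMSO and diluted in medium, final DMSO below 0.4%. Incubated 72 h at 37 °C, then MTT (5 mg/mL) for 4 h. Formazan dissolved in DMSO and OD read at 570/630 nm. IC50 from three parallel experiments.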

[11] = target: T2, Epidermal growth factor receptor (Homo sapiens, UniProt P00533); assay: Inhibition of EGFR in human NCI-H1975 cells assessed as reduction in EGFR phosphorylation incubated for 24 hrs by Western blot analysis; assay type: cell-based; conditions: dose 2-5 µM
Summary of the method: (§2)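 H1975 cells exposed to 2 or 5 µM compound for 24 h under normoxia. Lysates made on ice, protein measured by BCA, equal amounts separated on 12% SDS-PAGE and moved to PVDF. Blots blocked in 5% milk/TBST, incubated overnight at 4 °C with antibodies to EGFR/p-EGFR, AKT/p-AKT and ERK/p-ERK, and developed by chemiluminescence.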

Carbonic anhydrase 9 [12] = target: T1, Carbonic anhydrase 9
A-431 = assay: cells; assay type: functional, cell-based; conditions: Homo sapiens, A-431, 72 h
NCI-H1975 [13] = assay: Induction of apoptosis in human NCI-H1975 cells assessed as early apoptotic cells at 5 uM incubated for 24 hrs by annexin V-FITC and propidium iodide based flow cytometry analysis (reference value: 1.34 %); assay type: functional
NCI-H1975 [14] = assay: Antimigratory activity in human NCI-H1975 cells assessed as cell migration at 1 uM incubated for 24 hrs by wound healing assay (reference value: 51.2 %); assay type: functional
Summary of the method: (§3)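 H1975 monolayer scratched with pipette tip, washed twice with PBS, then kept in serum-free medium with test compound at 0.5 or 1.0 µM; untreated control got medium only. Wound photographed by inverted microscope after 24 h and wound area traced. Migration rate = (0 h wound area − […] wound area)/0 h wound area.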

NCI-H1975 [15] = assay: Induction of cell cycle arrest in human NCI-H1975 cells assessed as G2/M phase at 5 uM incubated for 24 hrs by propidium iodide based flow cytometry analysis (reference value: 14.74 %); assay type: functional
NCI-H1975 [16] = assay: Antimigratory activity in human NCI-H1975 cells assessed as reduction in cell migration incubated for 24 hrs by wound healing assay; assay type: functional, cell-based; conditions: dose 0.5-1 µM; summary of the method: as §3
[17] = target: T2, Epidermal growth factor receptor; assay: Inhibition of EGFR in human NCI-H1975 cells assessed as reduction in ERK phosphorylation incubated for 24 hrs by Western blot analysis; assay type: cell-based; conditions: dose 2-5 µM; summary of the method: as §2
NCI-H1975 [18] = assay: Antiproliferative activity against human NCI-H1975 cells assessed as reduction in cell viability incubated for 72 hrs by MTT assay; assay type: functional, cell-based; conditions: NCI-H1975, 72 h
NCI-H1975 [19] = assay: Induction of cell cycle arrest in human NCI-H1975 cells assessed as S phase at 5 uM incubated for 24 hrs by propidium iodide based flow cytometry analysis (reference value: 24.50 %); assay type: functional
NCI-H1975 [20] = assay: Induction of cell cycle arrest in human NCI-H1975 cells assessed as G1 phase at 5 uM incubated for 24 hrs by propidium iodide based flow cytometry analysis (reference value: 60.76 %); assay type: functional
A549 [21] = assay: Cytotoxicity against human A549 cells assessed as reduction in cell viability incubated for 72 hrs under hypoxic condition by MTT assay; assay type: functional, cell-based; conditions: A549, 72 h
Summary of the method: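 A549 cells given compound for 72 h at 37 °C in hypoxia (1% O2, 94% N2, 5% CO2). Compounds taken up in DMSO and diluted in medium, final DMSO below 0.4%. MTT then added for 4 h, formazan dissolved in DMSO, absorbance read at 570/630 nm. IC50 from three parallel experiments.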

A549 [22] = assay: cells; assay type: functional, cell-based; conditions: Homo sapiens, A549, 72 h
Carbonic anhydrase 2 = Carbonic anhydrase 2 (Homo sapiens, UniProt P00918); assay: Inhibition of human carbonic anhydrase 2 using p-nitrophenyl acetate as substrate by UV-VIS spectrophotometric analysis
NCI-H1975 [23] = assay: Induction of apoptosis in human NCI-H1975 cells assessed as necrotic cells at 2 uM incubated for 24 hrs by annexin V-FITC and propidium iodide based flow cytometry analysis (reference value: 0.455 %); assay type: functional
L02 = assay: cells; assay type: functional, cell-based; conditions: Homo sapiens, L02, 72 h
NCI-H1975 [24] = assay: Induction of cell cycle arrest in human NCI-H1975 cells incubated for 24 hrs by propidium iodide based flow cytometry analysis; assay type: functional; conditions: dose 2-5 µM
NCI-H1975 [25] = assay: Induction of cell cycle arrest in human NCI-H1975 cells assessed as G2/M phase at 2 uM incubated for 24 hrs by propidium iodide based flow cytometry analysis (reference value: 14.74 %); assay type: functional
NCI-H1975 [26] = assay: Induction of apoptosis in human NCI-H1975 cells assessed as early apoptotic cells at 2 uM incubated for 24 hrs by annexin V-FITC and propidium iodide based flow cytometry analysis (reference value: 1.34 %); assay type: functional
[27] = target: T2, Epidermal growth factor receptor; assay: Inhibition of EGFR in human NCI-H1975 cells assessed as reduction in AKT phosphorylation incubated for 24 hrs by Western blot analysis; assay type: cell-based; conditions: dose 2-5 µM; summary of the method: as §2
NCI-H1975 [28] = assay: Induction of cell cycle arrest in human NCI-H1975 cells assessed as G1 phase at 2 uM incubated for 24 hrs by propidium iodide based flow cytometry analysis (reference value: 60.76 %); assay type: functional
[29] = target: T2, Epidermal growth factor receptor
NCI-H1975 [30] = assay: Induction of apoptosis in human NCI-H1975 cells assessed as viable cells at 5 uM incubated for 24 hrs by annexin V-FITC and propidium iodide based flow cytometry analysis (reference value: 93.2 %); assay type: functional; conditions: read-out: Activity

T2 sequence (P00533 whole entry): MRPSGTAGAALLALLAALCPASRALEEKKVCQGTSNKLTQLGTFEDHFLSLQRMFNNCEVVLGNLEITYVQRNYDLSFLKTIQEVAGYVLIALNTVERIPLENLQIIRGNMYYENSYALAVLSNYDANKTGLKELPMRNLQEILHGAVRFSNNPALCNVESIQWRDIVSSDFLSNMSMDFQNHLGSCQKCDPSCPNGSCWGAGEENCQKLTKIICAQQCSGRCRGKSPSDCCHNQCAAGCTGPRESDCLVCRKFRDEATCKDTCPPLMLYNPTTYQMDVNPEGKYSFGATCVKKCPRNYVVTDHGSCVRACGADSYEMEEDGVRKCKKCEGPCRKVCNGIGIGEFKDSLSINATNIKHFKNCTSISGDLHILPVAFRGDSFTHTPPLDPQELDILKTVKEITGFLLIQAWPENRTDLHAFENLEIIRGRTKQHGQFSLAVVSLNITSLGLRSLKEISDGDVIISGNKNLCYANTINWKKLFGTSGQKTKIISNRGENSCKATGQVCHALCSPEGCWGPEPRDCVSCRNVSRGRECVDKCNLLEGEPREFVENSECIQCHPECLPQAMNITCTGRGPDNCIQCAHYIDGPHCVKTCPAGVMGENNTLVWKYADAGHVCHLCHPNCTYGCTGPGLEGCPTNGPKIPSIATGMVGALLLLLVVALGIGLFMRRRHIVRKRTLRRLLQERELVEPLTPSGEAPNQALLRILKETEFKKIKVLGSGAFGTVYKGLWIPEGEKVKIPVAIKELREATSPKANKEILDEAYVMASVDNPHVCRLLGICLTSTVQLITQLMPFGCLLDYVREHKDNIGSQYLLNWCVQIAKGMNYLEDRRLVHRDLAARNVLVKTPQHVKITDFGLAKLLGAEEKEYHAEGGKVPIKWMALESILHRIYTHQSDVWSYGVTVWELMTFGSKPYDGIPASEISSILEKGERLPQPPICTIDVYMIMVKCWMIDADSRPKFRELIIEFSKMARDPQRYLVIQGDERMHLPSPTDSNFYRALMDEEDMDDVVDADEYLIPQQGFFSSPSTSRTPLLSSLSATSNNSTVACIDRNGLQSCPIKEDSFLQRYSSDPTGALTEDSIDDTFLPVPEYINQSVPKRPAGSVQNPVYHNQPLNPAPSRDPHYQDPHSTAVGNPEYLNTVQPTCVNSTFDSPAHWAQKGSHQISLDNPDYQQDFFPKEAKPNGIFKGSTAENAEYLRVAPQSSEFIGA
Epidermal growth factor receptor (Homo sapiens, UniProt P00533, T790M), sequence (P00533 25-1210 T790M limits assumed): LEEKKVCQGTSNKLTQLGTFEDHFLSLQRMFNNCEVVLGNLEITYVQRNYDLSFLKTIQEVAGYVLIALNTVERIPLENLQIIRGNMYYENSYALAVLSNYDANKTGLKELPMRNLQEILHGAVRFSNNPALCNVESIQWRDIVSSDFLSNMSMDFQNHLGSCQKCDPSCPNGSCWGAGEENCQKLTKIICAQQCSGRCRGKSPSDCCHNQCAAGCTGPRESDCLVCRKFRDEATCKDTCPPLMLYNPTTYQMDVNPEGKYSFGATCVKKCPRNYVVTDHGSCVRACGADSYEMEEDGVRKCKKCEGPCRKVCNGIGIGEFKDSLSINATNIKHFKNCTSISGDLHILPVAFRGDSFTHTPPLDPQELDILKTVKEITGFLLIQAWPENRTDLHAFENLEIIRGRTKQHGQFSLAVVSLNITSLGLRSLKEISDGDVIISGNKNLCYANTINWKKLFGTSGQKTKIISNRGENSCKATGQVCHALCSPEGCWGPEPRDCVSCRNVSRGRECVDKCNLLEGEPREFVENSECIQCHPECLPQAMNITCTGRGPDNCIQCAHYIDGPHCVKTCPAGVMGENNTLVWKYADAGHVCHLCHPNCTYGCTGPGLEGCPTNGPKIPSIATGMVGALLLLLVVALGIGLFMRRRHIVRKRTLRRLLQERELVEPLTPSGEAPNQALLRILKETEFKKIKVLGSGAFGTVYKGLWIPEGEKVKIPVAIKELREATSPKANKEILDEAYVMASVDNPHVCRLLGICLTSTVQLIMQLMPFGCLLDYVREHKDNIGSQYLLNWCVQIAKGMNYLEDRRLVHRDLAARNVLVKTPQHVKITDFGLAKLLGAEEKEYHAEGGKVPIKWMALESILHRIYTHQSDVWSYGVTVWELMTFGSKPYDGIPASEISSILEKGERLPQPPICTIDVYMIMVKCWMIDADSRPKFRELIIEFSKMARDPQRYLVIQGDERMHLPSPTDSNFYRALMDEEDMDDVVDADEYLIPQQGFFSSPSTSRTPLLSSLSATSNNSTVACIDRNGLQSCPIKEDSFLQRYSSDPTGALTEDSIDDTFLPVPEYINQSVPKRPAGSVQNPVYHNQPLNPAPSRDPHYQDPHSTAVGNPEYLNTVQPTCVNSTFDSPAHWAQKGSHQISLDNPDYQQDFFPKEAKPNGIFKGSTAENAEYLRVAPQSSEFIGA

## COc1cc2ncnc(Nc3cccc(C(F)(F)F)c3)c2cc1OCCCCC(=O)Nc1ccc(S(N)(=O)=O)cc1
NCI-H1975 [1]
  viability at 2 µM: 68.4%
Carbonic anhydrase 9 [2]
  Activity: Dose-Dependent Effect
[3]
  IC50: 9.2 nM
NCI-H1975 [4]
  Activity: 14.1%
NCI-H1975 [5]
  Activity: 7.8%
NCI-H1975 [6]
  Activity: 15.58%
NCI-H1975 [7]
  Activity: Dose-Dependent Effect
NCI-H1975 [8]
  Activity: 3.4%
NCI-H1975 [9]
  Activity: Dose-Dependent Effect
NCI-H1975 [10]
  IC50: 1050 nM
[11]
  inhibition: Dose-Dependent Effect
Carbonic anhydrase 9 [12]
  IC50: 115 nM
A-431
  IC50: 4040 nM
NCI-H1975 [13]
  Activity: 26.6%
NCI-H1975 [14]
  Activity: 17.9%
NCI-H1975 [15]
  Activity: 54.85%
NCI-H1975 [16]
  Activity: Dose-Dependent Effect
[17]
  inhibition: Dose-Dependent Effect
NCI-H1975 [18]
  IC50: 1940 nM
NCI-H1975 [19]
  Activity: 17.21%
NCI-H1975 [20]
  Activity: 27.94%
A549 [21]
  IC50: 2210 nM
A549 [22]
  IC50: 6540 nM
Carbonic anhydrase 2
  IC50: 278 nM
NCI-H1975 [23]
  Activity: 2.19%
L02
  IC50: > 40000 nM
NCI-H1975 [24]
  Activity: Dose-Dependent Effect
NCI-H1975 [25]
  Activity: 47.44%
NCI-H1975 [26]
  Activity: 21.6%
[27]
  inhibition: Dose-Dependent Effect
NCI-H1975 [28]
  Activity: 36.98%
[29]
  IC50: 27 nM
NCI-H1975 [30]
  viability at 5 µM: 56%
